KCNQ1 act: human KCNQ1 channel potentiation or activation; hit rate 0.35% among 310,000; P51787; AID 2648; B-score at 10 µM; CHO-K1 KCNQ1, thallium flux FluxOR fluorescence; stronger effect = higher value;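 active means fluorescence ratio B-score, a plate-corrected score, at least three library SD, with initial intensity B-score within 5 SD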
Target sequence (P51787 whole entry, looked up): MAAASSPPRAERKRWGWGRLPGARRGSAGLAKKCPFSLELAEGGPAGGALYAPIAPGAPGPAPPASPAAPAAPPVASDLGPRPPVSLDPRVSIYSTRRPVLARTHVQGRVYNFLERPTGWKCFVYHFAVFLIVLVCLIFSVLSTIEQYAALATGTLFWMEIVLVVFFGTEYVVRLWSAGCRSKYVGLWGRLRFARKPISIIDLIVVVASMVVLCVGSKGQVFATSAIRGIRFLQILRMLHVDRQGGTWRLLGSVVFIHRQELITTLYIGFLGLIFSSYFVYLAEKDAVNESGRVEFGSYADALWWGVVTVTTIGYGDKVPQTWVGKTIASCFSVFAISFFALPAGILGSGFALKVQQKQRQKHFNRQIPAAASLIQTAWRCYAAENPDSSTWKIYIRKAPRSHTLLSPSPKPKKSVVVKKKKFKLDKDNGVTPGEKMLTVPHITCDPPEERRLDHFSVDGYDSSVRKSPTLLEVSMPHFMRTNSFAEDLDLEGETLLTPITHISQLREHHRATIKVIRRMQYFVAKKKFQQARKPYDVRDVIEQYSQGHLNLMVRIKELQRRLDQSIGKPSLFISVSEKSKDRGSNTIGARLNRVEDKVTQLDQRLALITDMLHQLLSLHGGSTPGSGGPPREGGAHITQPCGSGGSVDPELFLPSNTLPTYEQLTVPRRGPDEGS
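Material: CHO-K1 cells stably expressing KCNQ1. Medium: assay buffer for compound exposure, DMSO matched across wells. Reagent: K+/Tl+ depolarizing stimulus. Compound dosing: single-concentration screen. Times: 37 °C overnight plating, 90-min dark dye load, 20-min compound pretreatment. Technique: FluxOR Tl+ flux fluorescence.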
KCNQ1 inh: blocks the human KCNQ1 potassium channel; P51787; CHO-K1 KCNQ1, FluxOR thallium flux fluorescence; stronger effect = higher value; B-score at 10 µM; hit rate 1.3% among 310,000;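 active means compounds whose thallium flux B-score, printed positive for inhibition, exceeds three library SD while starting fluorescence stays within three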;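 further: channel opened by potassium depolarization with thallium stimulus after 20 min compound exposure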
hERG rescue: hERG (human) protection from proarrhythmic block. hit rate 0.51% among 310,000. AID 1511. Q12809. CHO-hERG, FluxOR thallium flux, dofetilide IC70 present. activation (rescue from dofetilide block), less the hit threshold, % at 10 µM;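 active means activation above the mean of controls blocked by dofetilide plus 5 SD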;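 further: thallium influx through hERG after potassium depolarization seen as dye fluorescence rise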
Kir21 block: Kir2.1 (mouse) channel inhibition; B-score at 10 µM; P35561; HEK293-Kir2.1, FluxOR thallium flux fluorescence; stronger effect = lower value; AID 1672; hit rate 0.85% among 310,000;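 active means fluorescence ratio B-score at or below minus 3 SD of library scores, with starting-brightness B-score within 2 SD, cut at about -4.2 in these data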;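 further: channel flux triggered by added potassium and thallium sulfate stimulus; B-score of peak minus minimum fluorescence over baseline after thallium stimulus; more negative B-score means stronger Kir2.1 block with less thallium influx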
KCNK3 inh: human KCNK3 channel inhibition, primary screen. CHO-KCNK3 thallium flux, FluxOR fluorescence; stronger effect = lower value. B-score at 10 µM. hit rate 0.84% among 340,000;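 active means B-score under library mean minus 4 SD, starting fluorescence ratio at most library mean plus 5 SD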;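 further: more negative B-score means stronger inhibition of thallium flux through KCNK3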
KCNK9 block: inhibitors of human KCNK9 two-pore domain potassium channel; Q9NPC2; HEK293 KCNK9, FluxOR thallium flux fluorescence; stronger effect = lower value; B-score at 10 µM; hit rate 1.2% among 310,000; AID 488922;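 active means ratio B-score over 3 SD below the library mean, with starting fluorescence within 5 SD of its mean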;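 further: negative B-score means less thallium flux so channel inhibition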
KCNQ1 inh valid: human KCNQ1 channel inhibition, validation assay | AID 588353 | KCNQ1 cell line, FluxOR thallium flux fluorescence | shares compounds with KCNQ1 inh | hit rate 93% among 1,600 | inhibition, % at 10 µM;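 active means primary screen active, with duplicate mean exceeding buffer control mean plus 3 SD of buffer wells, cut at about 28% in these data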;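 further: 0% = buffer control ratio and 100% = XE991 inhibitor control ratio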
CHO KCNQ1 ctr: KCNQ1 inhibitor counter-screen hit in parental CHO cells; hit rate 21% among 1,600; shares compounds with KCNQ1 inh; fluorescence ratio (Tl flux) at 10 µM; parental CHO-K1, FluxOR thallium flux fluorescence ratio; stronger effect = lower value; zero means no signal rise above baseline;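 active means mean of duplicate thallium-flux fluorescence ratios in parental host cells more than 5 SD below the buffer control mean, cut at about 0.38 in these data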;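 further: ratio is peak minus minimum fluorescence divided by baseline fluorescence; actives read low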
KCNQ1 ephys val: confirmation of human KCNQ1 potassium channel inhibitors by electrophysiology; hit rate 20% among 490; KCNQ1-CHO cells, automated patch clamp current; shares compounds with KCNQ1 inh; calls only at 10 µM;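 active means KCNQ1 current drop exceeding 3 SD of negative control wells, seen in both duplicate runs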;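 further: steady state current during a 2 s step from -80 to +40 mV; negative values mean current inhibition and positive values mean potentiation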
KCNQ2 inh: rat KCNQ2 inhibition in KCNQ1 inhibitor specificity screen. AID 651746. inhibition, % at 10 µM. shares compounds with KCNQ1 inh. KCNQ2 cells, FluxOR thallium flux fluorescence. hit rate 71% among 1,600;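 active means mean percent inhibition of the KCNQ2 thallium signal more than 5 SD above the buffer-only control wells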;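 further: KCNQ2 expressed in CHO cells; 0% = buffer control wells and 100% = XE-991 inhibitor control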
KCNQ1-KCNE1 inh: human KCNQ1/KCNE1 inhibition in KCNQ1 specificity screen; shares compounds with KCNQ1 inh; KCNQ1/KCNE1 cells, FluxOR thallium flux fluorescence; inhibition, % at 10 µM; hit rate 77% among 1,600;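 active means mean percent inhibition of duplicate wells above the buffer-only control mean plus 3 SD of those controls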;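 further: 0% = buffer only wells and 100% = XE-991 inhibitor control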
Numbers without * were called inactive; i = inactive; . = no result given; + = active, no number. This is a sample that favours compounds with a hit; in the whole collection about 3.7% have one here.

SMILES	KCNQ1 act	KCNQ1 inh	hERG rescue	Kir21 block	KCNK3 inh	KCNK9 block	KCNQ1 inh valid	CHO KCNQ1 ctr	KCNQ2 inh	KCNQ1-KCNE1 inh	others
CCN=C(NCC)SC1CC(=O)N(c2cccc(OC)c2)C1=O (stereo not drawn)	i	11*	-22.9	1.02	i	i	63.5*	0.435	70.7%*	62.5%*
Cc1ccc(S(=O)(=O)N2CCN(C(=O)c3cc(-c4cccs4)nn3-c3ccccc3)CC2)cc1	i	i	-10.9	1.29e-15	i	i	.	.	.	.
CCCCCn1nc(C(=O)OCc2nc(N)nc(Nc3ccccc3)n2)c2ccccc2c1=O	.	.	.	.	i	.	.	.	.	.
CN1CCN(c2nc(-c3ccc(Cl)cc3)cc(=O)[nH]2)CC1	i	i	-15.1	-1.08	i	i	.	.	.	.
CCOC(=O)Cc1csc(NC(=S)NC(=O)c2ccccc2)n1	i	i	-5.2	-0.96	i	i	.	.	.	.
CCc1ccccc1N1CCN(S(=O)(=O)c2cc(OC)ccc2OC)CC1	i	6*	-15.2	-0.19	i	i	106.0*	0.43	94.7%*	142.0%*	KCNQ1 ephys val=+
Cc1ccc(C(=O)n2c(-c3ccccc3)cnc2SCC(=O)Nc2ccc(C)cc2C)cc1	i	i	-1.8	0.7	i	i	.	.	.	.
CC(NC(=O)Nc1ccc(Br)cc1)C(C)(C)C (stereo not drawn)	i	8*	-10.7	-0.55	i	i	60.0*	0.426	69.0%*	66.0%*
Cc1cccc(NS(=O)(=O)c2ccc(C3CCCCC3)cc2)c1	i	7*	-8.4	0.01	i	i	0.0	0.609	i	i
Cc1ccc(CNCC(O)(c2ccccc2)c2ccc(Cl)cc2)cc1 (stereo not drawn)	i	6*	-33.7	-2.75	i	i	116.0*	0.424	92.3%*	42.0%*	KCNQ1 ephys val=i
COc1ccc(Cn2c(SCC(=O)NCc3ccco3)nc3ccsc3c2=O)cc1	i	i	-3.5	-0.02	i	i	.	.	.	.
Cc1ccc(S(=O)(=O)NC(C)C(c2cccs2)N2CCN(c3ccccc3)CC2)cc1 (stereo not drawn)	i	7*	-5.3	0.36	i	i	67.5*	0.446	88.7%*	92.0%*
COc1ccc(Nc2cc(C)nc(NCc3ccccc3)n2)cc1	i	8*	-28.0	-13.9*	i	i	124.0*	0.373*	89.0%*	97.5%*
O=C(Nc1ccc(Cl)c(Cl)c1)Nc1ccccc1O	i	7*	-19.7	0.44	i	i	72.5*	0.568	i	66.5%*
COc1cccc(CSc2nnc(C(F)(F)F)n2Cc2ccc(F)cc2)c1	i	i	-10.4	-3.97	i	i	.	.	.	.
COc1ccc(CNC(=O)C2Cc3cc(S(=O)(=O)N4CCCC4)ccc3N2C(C)=O)c(OC)c1 (stereo not drawn)	i	i	-10.2	-0.15	i	i	.	.	.	.
Clc1ccc(-c2csc(N3CCCCCC3)n2)cc1	i	8*	-2.2	-0.94	i	i	123.0*	0.506	80.7%*	139.5%*	KCNQ1 ephys val=i
COc1cccc(CNC(=O)CCNC(=O)Cn2ccc3ccccc3c2=O)c1	i	7*	-17.1	0.16	i	i	0.0	0.555	i	i
CCOC(=O)C1=C(C)NC(SCC(=O)O)=C(C#N)C1c1ccco1 (stereo not drawn)	i	i	-6.8	1.32	i	i	.	.	.	.
C=CCN(c1nc(C)c(Br)c(OC)n1)S(=O)(=O)c1ccc(C)cc1	i	7*	-10.1	0.01	i	i	113.0*	0.44	118.0%*	83.0%*	KCNQ1 ephys val=i
COc1ccc(-c2noc(CNS(=O)(=O)c3ccc(NC(C)=O)cc3)n2)cc1OC	i	i	-2.8	0.1	i	i	.	.	.	.
COc1ccccc1N1C(=O)CC(Sc2n[nH]c(-c3cccc(C)c3)n2)C1=O (stereo not drawn)	i	i	-6.0	0.72	i	i	.	.	.	.
O=C(NCc1cccs1)c1ccc(CS(=O)Cc2cccc(Cl)c2)o1 (stereo not drawn)	i	i	-4.5	1.11	i	i	.	.	.	.
COc1ccccc1NC(=O)CSc1nc2ccccc2nc1N1CC(C)OC(C)C1 (stereo not drawn)	i	8*	-12.1	0.83	i	i	85.5*	0.45	105.7%*	118.5%*
COc1cc(OC)nc(Oc2ccc(N)c(C)c2)n1	i	i	-12.4	0.5	i	i	.	.	.	.
SMILES	KCNQ1 act	KCNQ1 inh	hERG rescue	Kir21 block	KCNK3 inh	KCNK9 block	KCNQ1 inh valid	CHO KCNQ1 ctr	KCNQ2 inh	KCNQ1-KCNE1 inh	others
CC1(C)Cc2c(cnn2-c2ccc(F)cc2)C(NC(=O)c2ccoc2)C1 (stereo not drawn)	i	7*	-12.7	0.94	i	i	72.5*	0.42	i	93.0%*
S=C(NCCc1ccc(Cl)cc1)NCc1ccccc1	i	10*	-13.5	-7.31*	i	i	63.0*	0.495	74.0%*	72.5%*
C=CCN(CC=C)C(=S)NC(=O)/C=C/c1ccccc1	i	i	-1.6	-0.87	i	i	.	.	.	.
OCCN1CCN(C(=S)NC2CCCC2)CC1	i	10*	-11.8	1.21	i	i	83.0*	0.518	i	110.0%*
O=C1CC(C(=O)N2CCCc3ccccc32)CN1c1ccc(Cl)cc1 (stereo not drawn)	i	i	-8.8	-0.08	i	i	.	.	.	.
Cc1cccc(CCNC(=O)C2CCN(S(=O)(=O)N3CCOCC3)CC2)c1	i	i	-8.0	0.9	i	i	.	.	.	.
Cc1cc(SCC(=O)c2ccc3c(c2)OCO3)nc2ccccc12	i	i	-12.6	-3.28	i	i	.	.	.	.
COc1cc(/C=C/c2nc(-c3ccccc3O)n[nH]2)cc(OC)c1OC	i	6*	-33.7	1.03	i	i	116.0*	0.381	113.0%*	190.0%*
Clc1ccc2[nH]c(-c3ccccc3)cc2c1	i	9*	-3.0	-0.05	i	i	131.0*	0.516	92.0%*	132.0%*	KCNQ1 ephys val=i
O=C(CN1CCCC(O)C1)N1c2ccccc2Sc2ccc(C(F)(F)F)cc21 (stereo not drawn)	i	i	-7.2	-0.37	i	i	.	.	.	.
COc1cc(-c2cc(N)n(S(=O)(=O)c3ccc(F)cc3)n2)cc(OC)c1OC	i	i	-16.8	-0.13	i	i	.	.	.	.

High-throughput results deposited in PubChem BioAssay by Johns Hopkins Ion Channel Center.
